Results from ChEMBL document CHEMBL1649496, “Piperaquine pharmacodynamics and parasite viability in a murine malaria model” (Antimicrob Agents Chemother, 2009).

Tests used:
[1] = Plasma concentration in Swiss mouse infected with Plasmodium berghei ANKA at 90 mg/kg, ip after 60 days; format: ADME, organism-based; set-up: dose 90 mg/kg, route intraperitoneal
Method in brief: (§1)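 Infected Swiss mice (n = 4) were dosed with 90 mg/kg piperaquine phosphate i.p. at day 0. Plasma was taken by cardiac puncture, centrifuged at 3,000 x g for 5 min and stored at –80°C. Drug was measured by a validated HPLC assay (LOQ 1.6 µg/liter, LOD 0.7 µg/liter, CV <12%). Values are mean ± SD.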

Plasmodium berghei [2] = experiment: Antiplasmodial activity against Plasmodium berghei ANKA infected in Swiss mouse assessed as assessed as time required for parasite recrudescence at 90 mg/kg, ip; format: functional; details: route intraperitoneal
[3] = Plasma concentration in Swiss mouse infected with Plasmodium berghei ANKA at 90 mg/kg, ip after 40 days; format: ADME, organism-based; set-up: dose 90 mg/kg, route intraperitoneal; method in brief: as §1
Plasmodium berghei [4] = experiment: Antiplasmodial activity against Plasmodium berghei ANKA infected in Swiss mouse assessed as parasitemia at 90 mg/kg, ip measured on day 25 postinfection; format: functional; details: route intraperitoneal
Method in brief: (§2)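 Male Swiss mice (5–6 weeks) infected i.p. with 10^7 P. berghei ANKA-parasitized erythrocytes taken from passage BALB/c mice and diluted in citrate-phosphate-dextrose. At 64 h (3–5% parasitemia confirmed by thin film), piperaquine phosphate was given once i.p. at 90 mg/kg in 50% glycerol/30% isotonic phosphate buffer pH 7.1/20% polysorbate 80. Parasitemia was read from May-Grunwald Giemsa tail-blood smears (mean ± SD) and tracked from dosing (day 0).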

Plasmodium berghei [5] = experiment: Antiplasmodial activity against Plasmodium berghei ANKA infected in Swiss mouse assessed as parasitemia at 90 mg/kg, ip measured on day 60 postinfection; format: functional; details: route intraperitoneal; method in brief: as §2
Plasmodium berghei [6] = experiment: Antiplasmodial activity against Plasmodium berghei ANKA infected in Swiss mouse assessed as parasitemia at 90 mg/kg, ip measured on day 13 postinfection; format: functional; details: route intraperitoneal; method in brief: as §2
[7] = Plasma concentration in Swiss mouse infected with Plasmodium berghei ANKA at 90 mg/kg, ip after 25 days; format: ADME, organism-based; set-up: dose 90 mg/kg, route intraperitoneal; method in brief: as §1
Plasmodium berghei [8] = experiment: Antiplasmodial activity against Plasmodium berghei ANKA infected in Swiss mouse assessed as median survival time at 90 mg/kg, ip administered 5 days after infection; format: functional; details: route intraperitoneal
Method in brief: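 Naive male Swiss mice (5 weeks, n = 5 per donor) inoculated i.p. with 200 µl of a 1:5 dilution of saline-washed, buffy-coat-depleted red cells from PQP-treated infected donor mice (<105 parasites). Five days later three mice per cohort received single i.p. 90 mg/kg PQP in glycerol/phosphate buffer pH 7.1/polysorbate 80; two left untreated. Parasitemia by Giemsa thin films twice daily; median survival recorded.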

Plasmodium berghei [9] = experiment: Antiplasmodial activity against Plasmodium berghei ANKA infected in Swiss mouse assessed as parasitemia at 90 mg/kg, ip measured on day 40 postinfection; format: functional; details: route intraperitoneal; method in brief: as §2
Plasmodium berghei [10] = experiment: Antiplasmodial activity against Plasmodium berghei ANKA infected in Swiss mouse assessed as parasitemia at 90 mg/kg, ip administered 5 days after infection measured up to 25 days; format: functional; details: route intraperitoneal
Method in brief: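 Donor blood from previously infected, treated mice was taken by cardiac puncture and the red cells washed three times in 0.9% NaCl. A 1:5 dilution (<10^5 parasites) was given i.p. to naive male mice (5 weeks; n = 5 per donor). Five days later, three mice per group received a single 90 mg/kg i.p. dose of piperaquine phosphate and two stayed untreated. Giemsa smears were read twice daily.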

Plasmodium berghei [11] = experiment: Antiplasmodial activity against Plasmodium berghei ANKA infected in Swiss mouse assessed as parasitemia at 90 mg/kg, ip measured on day 90 postinfection; format: functional; details: route intraperitoneal; method in brief: as §2

`Clc1ccc2c(N3CCN(CCCN4CCN(c5ccnc6cc(Cl)ccc56)CC4)CC3)ccnc2c1.O=P(O)(O)O` [PIPERAQUINE PHOSPHATE] gave a concentration at 1440 h [1] of 2 ng/mL, a Time (Plasmodium berghei [2]) of 7 days and a concentration at 960 h [3] of 11 ng/mL. The Activity (Plasmodium berghei [4]) was less than 0.015%, the Activity (Plasmodium berghei [5]) was 0.3% and the Activity (Plasmodium berghei [6]) was 1.32%. For the same compound, the concentration at 600 h [7] was 15 ng/mL, the MST (Plasmodium berghei [8]) was 19 days and the Activity (Plasmodium berghei [9]) was 0.1%. It also gave an Activity (Plasmodium berghei [10]) of 10% and an Activity (Plasmodium berghei [11]) of 0.9%.
